An excerpt weighted towards active compounds, which were near 3.1% of everything screened.
PP5 primary = PP5 phosphatase inhibitors, primary screen, biochemical, fluorescence | Serine/threonine-protein phosphatase 5 (Homo sapiens), P53041 | 320,000 tested, 0.18% active | inhibition, % at 6.7 µM | purified PP5c, OMFP substrate fluorescence;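 active = inhibition above the campaign's mean inhibition across all tested compounds plus 3 SD, cut at about 9.5% in these data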
core dimer inh = inhibitors of HCV core protein dimerization, primary screen, biochemical, TR-FRET, high-throughput; 300,000 tested, 0.33% active; AID 1899, 2009; inhibition, % at 5 µM; TR-FRET GST/Flag-core106 dimerization, 1536-well;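 active = inhibition above the mean of all tested compounds plus 3 SD, set per screening campaign, cut at about 45% in these data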
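Material: GST/Flag-tagged HCV core106 proteins. Incubation: 4 h, 22.5 °C incubation. Read-out basis: inhibition (%) from 671 over 617 nm ratio. Measured by: TR-FRET, excitation 340 nm, emission 617 and 671 nm.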
PP1 inh = PP1-alpha phosphatase inhibitors, primary screen, counter-screen for PP5 inhibitor project, biochemical, fluorescence, OMFP substrate, single point | 320,000 tested, 0.9% active | purified PP1alpha | Serine/threonine-protein phosphatase PP1-alpha catalytic subunit (Homo sapiens), P62136 | inhibition, % at 6.7 µM;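 active = inhibition above the mean inhibition of all tested compounds plus 3 SD, computed separately for each screening campaign, cut at about 15% in these data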
Target sequence (P62136 whole entry, looked up): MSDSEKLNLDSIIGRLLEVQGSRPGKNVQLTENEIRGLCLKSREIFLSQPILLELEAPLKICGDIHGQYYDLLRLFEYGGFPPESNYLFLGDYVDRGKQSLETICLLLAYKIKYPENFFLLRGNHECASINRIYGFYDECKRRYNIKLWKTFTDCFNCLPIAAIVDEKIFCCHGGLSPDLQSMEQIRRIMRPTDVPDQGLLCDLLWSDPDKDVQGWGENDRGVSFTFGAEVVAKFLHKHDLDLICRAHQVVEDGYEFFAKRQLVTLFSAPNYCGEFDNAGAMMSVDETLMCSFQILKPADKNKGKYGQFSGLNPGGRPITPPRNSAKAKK
Myeloid diff 2 = induction of myeloid progenitor differentiation, primary screen, cell-based, flow cytometry, MLPCN library; 360,000 tested, 1% active; calls only at 10 µM; ER-HoxA9 myeloid progenitors, lysozyme-GFP differentiation;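 active = normalized GFP-positive differentiation at or above the plate's own cutoff, the solvent-only control mean plus 3 SD; inconclusive = no clear call, values can overlap the other calls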;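 also: cells exposed to compound for four days before flow analysis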
Fh CTSL1 inh = Fasciola hepatica cathepsin L1 inhibitors, primary screen, counter-screen for PFM18AAP inhibitor project, biochemical, QFRET, fluorogenic peptide substrate | AID 1906, 2009 | 300,000 tested, 0.49% active | inhibition, % at 5.96 µM | recombinant F. hepatica cathepsin L1, Z-Leu-Arg-MCA fluorescence;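 active = inhibition above the mean of all tested compounds plus 3 SD, set per screening campaign, cut at about 17% in these data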
NadD inh = inhibitors of S. aureus NadD, primary screen, biochemical, colorimetric, uHTS | Nicotinate-nucleotide adenylyltransferase NadD (Staphylococcus aureus N315) | purified NadD enzyme, colorimetric absorbance read-out | inhibition, % at 20 µM | 360,000 tested, 0.78% active; in the data active = inhibition above about 26%
Numbers stand for hits; – = inactive; ? = inconclusive; · = no result shown; + = active, no number.

SMILES | PP5 primary | core dimer inh | PP1 inh | Myeloid diff 2 | Fh CTSL1 inh | NadD inh
O=C(COC(=O)c1ccc(NS(=O)(=O)c2cccs2)cc1)Nc1nc2c(F)c(F)c(F)cc2s1 | · | · | · | – | · | 50
Cc1cccc2nc(-c3ccco3)oc(=O)c12 | – | – | – | – | – | –
CC1(C)Cc2c(sc(NC(=O)c3ccc(C(=O)c4ccccc4)cc3)c2C(N)=O)C(C)(C)N1 | – | – | – | + | – | –
NS(=O)(=O)c1ccc(Oc2ccc(S(N)(=O)=O)cc2)cc1 | – | – | – | – | 17 | –
OCCNc1c2ccccc2nc2c(F)c(F)c(F)c(F)c12 | – | – | – | · | – | –
CC(=O)n1cc(/C=N/NC(N)=S)c2ccccc21 | – | – | – | – | 95 | –
Cc1ccc2nc3c(cc(C(=O)NCCc4ccccc4)c(=N)n3CCN3CCOCC3)c(=O)n2c1 | – | – | – | + | – | –
COc1ccc(Nc2sc(C(=O)c3ccc(Cl)cc3)c(N)c2C(=O)Nc2ccccc2OC)cc1 | – | – | – | – | – | –
Cc1ccc(NC(=O)Cn2nnc(C(=O)Nc3ccc(C)c(C)c3)c2N)cc1 | – | – | 16 | – | – | –
O=C(N/N=C\c1ccc(-c2ccccc2[N+](=O)[O-])o1)C1COc2ccccc2O1 (stereo not given) | – | – | – | – | – | –
C=CCN=c1scc(-c2ccco2)n1/N=C/c1ccc(O)c(O)c1O | – | – | – | – | – | –
CCOC(=O)/C=C/S(=O)(=O)c1ccc(NC(C)=O)cc1 | – | – | – | ? | – | –
COc1cc2c(=O)n(Cc3ccco3)c(=O)n(CC(=O)c3cccc(Br)c3)c2cc1OC | – | 47 | – | · | – | ·
COc1ccc(CN2C(=O)C(CC(=O)NC3CC3)CC(C(=O)N3CCOCC3)=C2C)cc1 (stereo not given) | · | · | · | – | · | –
CC(C)(C)c1cc[n+](C2=C([O-])c3ccccc3C(=O)/C2=N\S(=O)(=O)c2cccs2)cc1 | – | – | – | – | 23.7 | –
Cc1cccc(N2C(=O)C(O)=C(C(=O)c3cccs3)C2c2ccc(F)cc2)n1 (stereo not given) | – | – | – | – | – | –
COc1ccccc1C(=O)N=Nc1c(O)[nH]c2ccc([N+](=O)[O-])cc12 | · | · | · | – | · | 31.6
CC(OC(=O)c1ccc([N+](=O)[O-])s1)C(=O)Nc1ncc(Cl)cc1Cl (stereo not given) | – | – | – | – | 27 | –
CCCNC(=O)C1(C)CCCN(C(=O)c2ccc(C)c(F)c2)C1 (stereo not given) | · | · | · | – | · | –
COC(C(=O)Nc1cccc(F)c1)c1ccccc1 (stereo not given) | – | – | – | + | – | –
O=c1oc(/C=C/c2ccc([N+](=O)[O-])s2)nc2ccccc12 | – | – | – | + | – | –
O=C(NCc1ccco1)c1ccccc1 | – | – | – | – | – | –
CC1CN(CC(=O)Nc2nc(-c3ccc(Cl)cc3)cs2)CC(C)O1 (stereo not given) | – | – | – | + | – | –
COc1cccc(NC(=O)CSc2ccc3nnc(CCNC(=O)c4ccccc4)n3n2)c1 | – | – | – | – | – | –
O=C(Nc1ccc(F)cc1)N1CCN(C(=O)C2CCCO2)CC1 (stereo not given) | – | – | – | – | – | –
SMILES | PP5 primary | core dimer inh | PP1 inh | Myeloid diff 2 | Fh CTSL1 inh | NadD inh
O=C(CNC(=O)c1ccc(Br)o1)NNC(=O)c1ccccc1O | – | – | – | · | – | –
CC(=O)n1cc(Nc2ccccc2C(=O)O)c2ccccc21 | – | – | – | – | – | –
N#Cc1c(-c2ccccc2)cc(-c2ccccc2)[nH]c1=O | – | – | – | – | – | –
COc1ccc(NC(C)=O)c(C)c1 | – | – | – | – | – | –
O=C(/C=C/c1ccccc1)NC(NC(=S)Nc1cccc(Cl)c1)C(Cl)(Cl)Cl (stereo not given) | – | – | – | – | 18.0 | –
CCCN1C(=O)/C(=C/c2c(N3CCNC(=O)C3CC(=O)OCC)nc3c(C)cccn3c2=O)SC1=S (stereo not given) | – | – | – | + | – | –
Cc1cc(C)c(NC(=O)CSc2nc3ccc(N4C(=O)c5ccccc5C4=O)cc3s2)c(C)c1 | – | – | – | – | – | –
CCN(Cc1ccccc1)C(c1cccc(C#N)c1)c1nnnn1C(C)(C)C (stereo not given) | – | – | – | – | – | –
CCC(=O)Nc1cc(C(=O)O)ccc1Sc1ccccc1 | – | – | 17 | – | – | –
NC(=S)N/N=C/c1ccccc1OCCSc1ccc(Cl)cc1 | – | – | – | – | 25 | –
CN(C)S(=O)(=O)c1ccc(Cl)c(C(=O)Nc2nc3ccccc3[nH]2)c1 | – | – | – | – | – | –
Cc1nn(-c2ccccn2)c2nc(-c3cccs3)cc(C(=O)NCc3ccco3)c12 | – | – | 17 | – | – | –
CC(C)(C)CC(=O)Nc1cc(S(=O)(=O)N2CCCCCC2)ccc1Cl | – | – | – | – | – | –
O=C1C=C(N2CCCCC2)c2ccccc2C1=O | – | – | – | · | 92.5 | –
CN(C(=O)c1ccc(NC(=O)Cc2ccc(NC(=O)C3CCCN(C(=O)C4CCCC4)C3)cc2)cc1)C1CC1 (stereo not given) | – | · | – | + | · | –
COc1ccc(-c2nn(-c3ccccc3)cc2/C=C(/C#N)C(N)=O)cc1[N+](=O)[O-] | – | 46.9 | – | – | – | –
Cc1nc(SCc2nc3ccc(Cl)cc3[nH]2)c2oc3ccccc3c2n1 | · | · | · | – | · | –
CCOc1ccc(/C=c2\sc3nc(-c4ccco4)nn3c2=O)cc1OCC | – | 70 | – | – | – | –
CCOC(=O)c1c(C)nc2sc(C(=O)Nc3ccccc3)c(N)c2c1-c1ccc(OC)cc1 | – | – | – | + | – | –
CC(C)C[C@H]1CN([C@@H](Cc2ccc(O)cc2)CN2CCC[C@@H]2CN2C(=S)NC[C@@H]2Cc2ccccc2)C(=S)N1CC1CCCCCC1 | · | · | · | – | · | –
Cc1cc(C)c2c(N)c3ccccc3nc2n1 | – | – | – | – | – | –
O=c1c(-c2nc3ccccc3s2)cccn1Cc1ccccc1 | – | – | – | + | – | –
CCCC(C(=O)NC1CCCC1)N(Cc1ccc(OC)cc1)C(=O)c1snc(C(N)=O)c1N (stereo not given) | – | – | – | – | – | –
Cc1ccc(OCCC(=O)OC(C)C(=O)NC2CC2)cc1 (stereo not given) | – | – | – | – | – | –
C/C(=N/Nc1ccc(C(=O)c2c(C)cc3ccccn23)cc1[N+](=O)[O-])c1ccc(O)cc1 | · | · | · | – | · | 32
O=C(C[C@H]1CC[C@H]2[C@@H](COC[C@@H](O)CN2C(=O)c2cnccn2)O1)NCc1ccc(Oc2ccccc2)cc1 | · | · | · | – | · | ·

Assay outcomes (PubChem)
